For 37 sequences, Tm and folding enthalpy results are on record in the array DNA melting data of Ke et al. (doi:10.1101/2024.01.08.574731).

Data set [1] is described as follows: melting temperature; fluorescence melt of hairpins on a sequencing array, two-state fit, raised by 9.35 °C to match UV melts. The settings on record: sodium 0.088 M. A digest of the protocol:
(§1)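 In 50 mM Na-HEPES pH 8.0 containing 25 mM NaCl, hairpins from the library on a sequenced MiSeq flow cell were imaged for Cy3 fluorescence at 2.5 °C steps up to 60 °C, with Cy3 and quencher oligos annealed. After normalisation to pre-quench Cy3 and to control constructs, two-state fits with bootstrapping gave melting temperature and folding enthalpy. Four replicates were combined by inverse-variance weighting, and fitted temperatures were shifted up by 9.35 °C to match UV melts.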

Data set [2] in a line: folding enthalpy; higher = less favourable; fluorescence melt of hairpins on a sequencing array, two-state fit. The settings on record: sodium 0.088 M. A digest of the protocol:
as §1

Consider GCACCGCGAAAGCAGCGC ((.(.((....)).).)), for which, in data set [1], the Tm is 46.5 °C. Besides, the folding enthalpy in data set [2] was -18.2 kcal/mol.
The corresponding values for GTATCCGAAAGGATTAC ((((((....))).))) are 41 °C and -13.7 kcal/mol.
Consider GACTATGGAAACACAGTC ((((.((....)).)))), for which the Tm in data set [1] came to 33 °C. In data set [2], the folding enthalpy is -19.1 kcal/mol.
The corresponding values for GCGCAGCGAAAGCTTTGC ((..(((....)))..)) are 38.8 °C and -6.59 kcal/mol.
On the same counts, the results for AGATGGAAACATCT (((((....))))) are 42.1 °C and -19 kcal/mol.
On the same counts, the results for GCCAAGCGAAAGCGTAGC ((.(.((....)).).)) are 47.5 °C and -13.3 kcal/mol.
In the case of GAGGCGACGAAAGTCCTC (((..(((....)))))), in data set [1], the Tm is 38.1 °C. In data set [2], the folding enthalpy was -12.6 kcal/mol.
With GTCGGCGAAAGCCGGGAC ((((((....)))..))), in data set [1], the Tm turned out to be 44.1 °C. Also, the folding enthalpy in data set [2] is -8.08 kcal/mol.
On the same counts, the results for GACCCAGGAAACTGGATC ((.((((....)))).)) are 38.8 °C and -17.9 kcal/mol.
The corresponding values for GCCATGCGAAAGCGTCGC ((.(.((....)).).)) are 48 °C and -12.7 kcal/mol.
With GCTCGTCGAAAGACCAGC (((.(((....))).))), the Tm in data set [1] turned out to be 45.1 °C. The folding enthalpy in data set [2] is -15.2 kcal/mol.
On the same counts, the results for GACCGCGAAAGCGACGTC ((((((....)))..))) are 45.8 °C and -13.2 kcal/mol.
The corresponding values for GATTGCGAAAGCAGGATC ((((((....)))..))) are 30.1 °C and -10.9 kcal/mol.
On the same counts, the results for GATCATTTTGATGATC ((((((....)))))) are 49.5 °C and -51.2 kcal/mol.
Regarding GGTATAGGAAACTATACC (((((((....))))))), the Tm in data set [1] is 52.1 °C. Further, the folding enthalpy in data set [2] is -42.4 kcal/mol.
On the same counts, the results for GATCACGAGGGTGATC ((((((....)))))) are 54.6 °C and -38.1 kcal/mol.
The corresponding values for GGGCCGACGAAAGTCCCC (((..(((....)))))) are 43.8 °C and -12 kcal/mol.
On the same counts, the results for GATCGCGAAAGCGTTATC ((((((....)))..))) are 28.1 °C and -15 kcal/mol.
In the case of GCCACAGCGAAAGCTGGC (((..(((....)))))), the Tm in data set [1] worked out at 51.9 °C. Besides, in data set [2], the folding enthalpy is -12.5 kcal/mol.
On the same counts, the results for GATGCCCGAAAGGGGATC (((.(((....))).))) are 59 °C and -21.9 kcal/mol.
GCAGTGCGAAAGCCCAGC ((.(.((....)).).)): the Tm in data set [1] amounted to 38 °C. Further, the folding enthalpy in data set [2] is -15.4 kcal/mol.
Take GCATGCGAAAGCAAATGC ((((((....)))..))): the Tm in data set [1] was determined as 52.6 °C. Moreover, in data set [2], the folding enthalpy was -24.9 kcal/mol.
Consider GATCTAGGGTAGATC ((((((...)))))), for which the Tm in data set [1] is 36.7 °C. The folding enthalpy in data set [2] is -22.7 kcal/mol.
On the same counts, the results for GCTCCGCGAAAGCAGAGC ((((.((....)).)))) are 64 °C and -31.6 kcal/mol.
On the same counts, the results for GTATCCGAAAGGAGTAC ((((((....))).))) are 35.5 °C and -19.1 kcal/mol.
On the same counts, the results for AGGTTGAAAAACCT (((((....))))) are 45.6 °C and -20.5 kcal/mol.
With GTAGCCGAAAGGCATAC ((((((....))).))), the Tm in data set [1] is 43.5 °C. The folding enthalpy in data set [2] was -11.9 kcal/mol.
The corresponding values for GAGGGGGGAAACCCTCTC (((.(((....))).))) are 53.7 °C and -27.6 kcal/mol.
The corresponding values for GCCACCGGAAACAGCGGC (((.(.(....).).))) are 32.5 °C and -16.9 kcal/mol.
For the sequence GCGATTCTTCGC ((((....)))), in data set [1], the Tm came out at 53.5 °C. Also, the folding enthalpy in data set [2] was -26.1 kcal/mol.
The corresponding values for GCAATCGGAAACGATTGC (((((((....))))))) are 69.2 °C and -41.9 kcal/mol.
The corresponding values for GTTCGCGAAAGCGGAAAC ((((((....)))..))) are 36.6 °C and -9.75 kcal/mol.
For the sequence GCGGGGTGCCGC ((((....)))), the Tm in data set [1] stood at 61.2 °C. The folding enthalpy in data set [2] is -26.3 kcal/mol.
On the same counts, the results for CTCAAGAAATTGAG (((((....))))) are 33.8 °C and -12.8 kcal/mol.
Turning to GCAGGTGGAAACACCTAC (.(((((....))))).), the Tm in data set [1] turned out to be 39.3 °C. Also, the folding enthalpy in data set [2] was -15.4 kcal/mol.
On the same counts, the results for CGTAGCCGGAAACGGACG (((..(((....)))))) are 31.7 °C and -8.93 kcal/mol.
The corresponding values for GGCCTCGAAAGAGTTGCC ((((((....)))..))) are 45.5 °C and -17.2 kcal/mol.
